Calls of active or inactive are those of the source. The rule behind the calls is not given here.
Experiments:
[1] = Cmax in ICR mouse at 20 mg/kg, po by LC-MS/MS analysis; type: ADME, organism-based; set-up: dose 20 mg/kg, route oral; conditions: in vivo
Procedure, shortened: (§1)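 Male ICR mice, 4 per group, gavaged at 20 mg/kg in 0.5% carboxymethylcellulose sodium. Samples taken at 0.5, 1, 2, 3, 5, 7, 12 and 24 h and quantified by LC-MS/MS. Parameters derived from mean serum concentration. Values are mean ± SEM.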

[2] = tested on: Mus musculus; test: Antiinflammatory activity in db/db mouse model assessed as reduction in IL6 mRNA expression in liver at 20 to 50 mg/kg, po administered daily for 6 weeks by SYBR green labeled PCR analysis; type: functional, organism-based
Procedure, shortened: (§2)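 db/db mice, 4–5 weeks old, n = 4–5 per group, dosed orally at 20 or 50 mg/kg/day in 0.5% CMC-Na for 6 weeks. Total RNA extracted from liver or white adipose tissue with Trizol. Transcripts quantified by SYBR Green real-time qPCR with specific primers.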

[3] = target: T1, Phosphatidylcholine:ceramide cholinephosphotransferase 1 (Homo sapiens) (UniProt Q86VZ5); test: Inhibition of human SMS1 at 50 uM using C6-NBD-ceramide and DMPC as substrate preincubated for 5 mins followed by substrate addition and measured after 30 mins by HPLC analysis relative to control
T1 sequence (whole entry): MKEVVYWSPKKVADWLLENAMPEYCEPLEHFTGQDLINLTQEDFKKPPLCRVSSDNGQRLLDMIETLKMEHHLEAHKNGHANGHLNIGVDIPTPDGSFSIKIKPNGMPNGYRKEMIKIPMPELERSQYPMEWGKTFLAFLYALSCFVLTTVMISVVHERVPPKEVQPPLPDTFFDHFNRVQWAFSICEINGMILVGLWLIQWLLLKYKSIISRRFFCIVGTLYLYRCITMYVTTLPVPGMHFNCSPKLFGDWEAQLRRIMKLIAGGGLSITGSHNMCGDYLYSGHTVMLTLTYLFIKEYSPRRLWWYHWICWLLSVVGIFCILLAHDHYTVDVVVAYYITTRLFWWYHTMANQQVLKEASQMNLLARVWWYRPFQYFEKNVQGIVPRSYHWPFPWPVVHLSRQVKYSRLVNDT
Procedure, shortened: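 Purified human enzyme in 150 mM NaCl, 20 mM Hepes pH 7.5, 1 mM DDM. SMS1 at 0.041 µg/µL, SMS2 at 0.0041 µg/µL. Enzyme preincubated with compound in DMSO for 5 min at rt. C6-NBD-ceramide and DMPC then added in 100 µL total and incubated 37 °C for 30 min. Reaction quenched with ethanol and product read by HPLC.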

[4] = Clearance in ICR mouse at 10 mg/kg, iv by LC-MS/MS analysis; type: ADME, organism-based; conditions: in vivo
Procedure, shortened: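 Male ICR mice, 4 per group, given 10 mg/kg iv in 5% DMSO/5% Polyoxyl 35 castor oil in saline. Samples taken pre-dose and at 5, 15, 30 min and 1, 3, 5, 7, 24 h. Levels measured by LC-MS/MS. Parameters calculated from mean serum concentration. Data are mean ± SEM.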

[5] = Tmax in ICR mouse at 20 mg/kg, po by LC-MS/MS analysis; type: ADME, organism-based; conditions: in vivo; procedure, shortened: as §1
[6] = tested on: Mus musculus; test: Antiinflammatory activity in db/db mouse model assessed as reduction of SM (d18:1/16:0) levels in white adipose tissue at 20 mg/kg, po administered daily for 6 weeks by LC analysis; type: functional; set-up: scale not given: the % may be the effect or the level left
[7] = tested on: Mus musculus; test: In vivo inhibition of SMS in ICR mouse assessed as decrease in SM levels in plasma at 40 mg/kg, ip using NBD-ceramide as substrate administered daily for 7 days; type: functional, organism-based; conditions: in the assay text read “by enzymatic measurement” for “using NBD-ceramide as substrate”
Procedure, shortened: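 Male ICR mice (20–23 g), 3 per group, injected ip with 40 mg/kg daily for 7 days. Vehicle was 5% DMSO/5% Cremophor EL/0.9% NaCl. Plasma SM measured by an enzymatic method.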

[8] = tested on: RAW264.7; test: Induction of apoptosis in mouse RAW264.7 cells at 1 to 5 uM after 24 hrs by flow cytometry; type: cell-based; conditions: raw264.7, 24 h
[9] = tested on: Mus musculus; test: Antiinflammatory activity in db/db mouse model assessed as reduction in plasma insulin levels at 20 to 50 mg/kg, po administered daily for 6 weeks by ELISA; type: functional, organism-based
Procedure, shortened: (§3)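 db/db mice, 4–5 weeks old, n = 4–5 per group, received 20 or 50 mg/kg/day orally in 0.5% CMC-Na for 6 weeks. Serum collected from the eye after a 6 h fast. IL-6 or insulin measured by ELISA following the kit instructions.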

[10] = tested on: Mus musculus; test: Antiinflammatory activity in db/db mouse model assessed as reduction in IL6 mRNA expression in white adipose tissue at 20 to 50 mg/kg, po administered daily for 6 weeks by SYBR green labeled PCR analysis; type: functional, organism-based; procedure, shortened: as §2
[11] = Half life in ICR mouse at 20 mg/kg, po by LC-MS/MS analysis; type: ADME, organism-based; conditions: in vivo; procedure, shortened: as §1
[12] = tested on: Mus musculus; test: In vivo inhibition of SMS in ICR mouse liver at 50 mg/kg, po administered as single dose via gavage and measured after 2 hrs post dose by HPLC analysis; type: functional, organism-based
Procedure, shortened: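 Male ICR mice, 3 per group, fasted overnight and given a single oral dose of 50 mg/kg in 0.5% CMC-Na. Livers removed 2 h later and homogenized in 0.25 M sucrose, 50 mM Tris-HCl pH 7.4, 1 mM EDTA. The supernatant was assayed for SMS activity by HPLC of C6-NBD-Cer and C6-NBD-SM.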

[13] = tested on: Mus musculus; test: Antiinflammatory activity in db/db mouse model assessed as reduction in IL1beta mRNA expression in liver at 20 mg/kg, po administered daily for 6 weeks by SYBR green labeled PCR analysis; type: functional, organism-based; procedure, shortened: as §2
[14] = tested on: Mus musculus; test: Antiinflammatory activity in db/db mouse model assessed as reduction in plasma IL6 levels at 20 to 50 mg/kg, po administered daily for 6 weeks by ELISA; type: functional, organism-based; procedure, shortened: as §3

Cmax [1]: 510 ng/mL
inhibition [3]: 44%
clearance [4]: 103 mL/min/kg
Tmax [5]: 2.2 h
half-life [11]: 2.3 h
Structure (SMILES): Fc1ccc(Cl)c(COc2cccc3onc(Nc4cccnc4)c23)c1
Activity [2]: Active
Activity [6]: 20%
inhibition [7]: Active
Activity [8]: Non-Toxic
Activity [9]: Active
Activity [10]: Active
inhibition [12]: Active
Activity [13]: inactive
Activity [14]: Active
